Laboratory results from publication PMC10582660 (Clinical and Translational Science, 2023).

Target: T1, OATP1B3 (Homo sapiens, UniProt Q9NPD5)
T1 sequence (Q9NPD5 1-702): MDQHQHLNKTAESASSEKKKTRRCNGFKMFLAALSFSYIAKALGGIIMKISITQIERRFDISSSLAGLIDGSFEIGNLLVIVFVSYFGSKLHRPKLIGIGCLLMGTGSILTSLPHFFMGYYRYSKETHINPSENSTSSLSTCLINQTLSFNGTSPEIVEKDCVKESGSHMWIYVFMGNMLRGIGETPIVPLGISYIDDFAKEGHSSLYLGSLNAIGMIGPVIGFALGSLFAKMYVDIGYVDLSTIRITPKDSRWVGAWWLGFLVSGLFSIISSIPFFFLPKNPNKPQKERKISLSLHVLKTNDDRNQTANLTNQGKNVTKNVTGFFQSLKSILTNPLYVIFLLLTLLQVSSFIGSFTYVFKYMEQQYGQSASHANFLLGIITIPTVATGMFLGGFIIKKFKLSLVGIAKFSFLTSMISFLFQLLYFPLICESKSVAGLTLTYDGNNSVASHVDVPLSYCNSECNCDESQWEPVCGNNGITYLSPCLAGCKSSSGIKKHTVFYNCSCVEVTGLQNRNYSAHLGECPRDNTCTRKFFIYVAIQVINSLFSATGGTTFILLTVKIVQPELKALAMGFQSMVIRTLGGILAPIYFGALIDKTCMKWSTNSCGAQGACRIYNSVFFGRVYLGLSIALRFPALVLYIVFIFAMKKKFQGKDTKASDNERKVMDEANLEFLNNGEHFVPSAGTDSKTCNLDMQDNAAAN
Assay: Raloxifene as a substrate for uptake transporters
Type: in vitro ADME
Details: raloxifene 1, 10 μM, 2, 20 min, two‐fold cutoff
Summary of the method: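 Uptake of test compound (1 and 10 μM, 2 and 20 min) measured in transporter-expressing HEK293 or MDCKII cells or inside-out membrane vesicles. Run with positive-control probe substrates and inhibitors, plus empty-vector or untransfected control cells. Fold-accumulation relative to control cells judged against a two-fold cutoff for substrate status.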

fold‐accumulation: 1.56–1.70
Structure (SMILES): O=C(c1ccc(OCCN2CCCCC2)cc1)c1c(-c2ccc(O)cc2)sc2cc(O)ccc12 [Raloxifene, raloxifene, reference compound]
